ChEMBL document CHEMBL4145692, “Discovery of a Locally and Orally Active CXCL12 Neutraligand (LIT-927) with Anti-inflammatory Effect in a Murine Model of Allergic Airway Hypereosinophilia” (J Med Chem, 2018)
Active and inactive are the calls of the source. The calls are words filed in the database; no cut-off is given here.

Experiments:
Mus musculus [1] = experiment: Toxicity in Balb/c mouse model of hypereosinophilia assessed as induction of bristly hair at 350 umol/kg, ip dosed daily 2 hrs before allergen challenge for 10 days and measured 24 hrs after last dose; type: organism-based; conditions: in vivo
How it was run: (§1)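 Mice given 10 daily administrations at 350 μmol/kg. Monitored for weight loss and for signs of toxicity, including prostration and bristly hair.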

Mus musculus [2] = experiment: Inhibition of eosinophil infiltration in Balb/c mouse model of 8 day model of allergic eosinophilic airway inflammation at 300 nmol/kg dosed intranasally 2 hrs before ovalbumin challenge by hemocytometry; type: functional; conditions: inhaled or nasal
How it was run: (§2)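 OVA/alum-sensitized Balb/c mice challenged intranasally with OVA on days 5–7. Compounds at 300 nmol/kg in 10% PBS/Cdx given intranasally 2 h before each challenge. BAL 24 h after the last challenge; eosinophils, neutrophils and lymphocytes counted by hemocytometer and differential cytospin; n=6/group.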

[3] = molecular target: T1, C-C motif chemokine 5 (Homo sapiens) (UniProt P13501); experiment: Binding affinity to CCL5 (unknown origin) assessed as inhibition of CCL5-induced increase in intracellular calcium level in EGFP-tagged CCR5 expressing HEK cells at 10 uM
T1 sequence (whole entry): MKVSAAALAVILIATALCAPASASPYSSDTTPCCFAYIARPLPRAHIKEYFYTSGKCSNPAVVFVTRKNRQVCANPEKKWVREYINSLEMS

Mus musculus [4] = experiment: Toxicity in Balb/c mouse model of hypereosinophilia assessed as reduction in body weight at 12.6 umol/kg, ip dosed daily 2 hrs before allergen challenge for 3 days and measured 24 hrs after last dose; type: organism-based; conditions: in vivo
How it was run: (§3)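 Same OVA model with i.p. dosing 2 h before each of the three challenges: neutraligands 350 μmol/kg in PBS/CMC 1%, AMD3100 12.6 μmol/kg, dexamethasone 2.5 μmol/kg. Body and spleen weight loss recorded 24 h after three daily administrations; n=6/group.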

Mus musculus [5] = experiment: Inhibition of lymphocytes infiltration in Balb/c mouse model of 8 day model of allergic eosinophilic airway inflammation at 300 nmol/kg dosed intranasally 2 hrs before ovalbumin challenge by hemocytometry; type: functional, organism-based; how it was run: as §2
[6] = Chemical stability in pH 7.4 PBS buffer assessed as parent compound remaining at 10 uM incubated for 24 hrs by RP-HPLC method; type: physicochemical; conditions: read-out: Stability
How it was run: (§4)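 Compound diluted from DMSO stock to 10 μM final (1% DMSO) in PBS pH 7.4, or in PBS with 10% w/w (2-hydroxypropyl)-β-cyclodextrin. Sampled at t0, 2, 4, 6 and 24 h and injected directly onto RP-HPLC. Percent remaining relative to t0 from peak area.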

[7] = molecular target: T2, Stromal cell-derived factor 1 (Homo sapiens, UniProt P48061); experiment: Binding affinity to Texas Red-labelled CXCL12 (unknown origin) assessed as inhibition of CXCL12-Texas Red binding to EGFP-labeled human CXCR4 expressed in HEK293 cell membranes pre-incubated for 1 hr by FRET-based binding assay
How it was run: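 HEK-293 cells stably expressing human EGFP-CXCR4, 10⁶ cells/ml in HEPES buffer pH 7.4 with 0.1% BSA, 21 °C. CXCL12-Texas Red (100 nM) was preincubated 1 h at room temperature with compound or DMSO, then added at t=150 s. FRET read as loss of EGFP emission at 510 nm (excitation 470 nm) up to equilibrium. Ki from dose-response curves.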

Mus musculus [8] = experiment: Toxicity in Balb/c mouse model of hypereosinophilia assessed as prostration at 350 umol/kg, ip dosed daily 2 hrs before allergen challenge for 10 days and measured 24 hrs after last dose; type: organism-based; conditions: in vivo; how it was run: as §1
Mus musculus [9] = experiment: Inhibition of eosinophil infiltration in Balb/c mouse model of 8 day model of allergic eosinophilic airway inflammation dosed intranasally 2 hrs before ovalbumin challenge by hemocytometry; type: functional, organism-based
How it was run: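 Same intranasal OVA model with dose-response treatment in PBS/Cdx 10% given 2 h before each challenge. Percent inhibition of BAL eosinophil recruitment; mean ± SEM, n=6/group.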

Mus musculus [10] = experiment: Toxicity in Balb/c mouse model of hypereosinophilia assessed as induction of liver lesions at 350 umol/kg, ip dosed daily 2 hrs before allergen challenge for […] and measured 24 hrs after last dose by Gomori's trichrome staining based histological analysis; type: organism-based; conditions: in vivo
[11] = molecular target: T3, C-C motif chemokine 17 (Homo sapiens) (UniProt Q92583); experiment: Binding affinity to CCL17 (unknown origin) assessed as inhibition of CCL17-induced increase in intracellular calcium level in EGFP-tagged CCR4 expressing HEK cells at 10 uM
T3 sequence (whole entry): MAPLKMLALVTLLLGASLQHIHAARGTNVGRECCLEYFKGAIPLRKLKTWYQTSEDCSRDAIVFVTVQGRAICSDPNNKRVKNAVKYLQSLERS

[12] = molecular target: T4, C-C motif chemokine 22 (Homo sapiens) (UniProt O00626); experiment: Binding affinity to CCL22 (unknown origin) assessed as inhibition of CCL22-induced increase in intracellular calcium level in EGFP-tagged CCR4 expressing HEK cells at 10 uM
T4 sequence (whole entry): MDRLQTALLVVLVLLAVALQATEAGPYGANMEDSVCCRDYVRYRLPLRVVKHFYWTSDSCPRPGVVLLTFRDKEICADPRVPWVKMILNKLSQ

Mus musculus [13] = experiment: Anti-inflammatory activity in Balb/c mouse model of hypereosinophilia assessed as inhibition of eosinophil infiltration at 350 umol/kg, ip dosed 2 hrs before allergen challenge; type: functional
How it was run: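 Balb/c mice sensitized with OVA/alum i.p. and challenged intranasally with OVA on 3 consecutive days. Compounds given i.p. 2 h before each challenge: neutraligands 350 μmol/kg in PBS/CMC 1%, AMD3100 12.6 μmol/kg, dexamethasone 2.5 μmol/kg. BAL 24 h after the last challenge; absolute eosinophil counts; mean ± SEM, n=6/group.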

[14] = molecular target: T2, Stromal cell-derived factor 1; experiment: Binding affinity to CXCL12 (unknown origin) assessed as changes in tryptophan fluorescence intensity
How it was run: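 Intrinsic Trp fluorescence of CXCL12 (2 μM in Hepes buffer), excitation 285 nm, emission 340 nm, titrated with increasing compound. Kd obtained by fitting a 1:1 binding quadratic model with chemokine fixed at 2 μM. Mean ± SD of three independent experiments.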

Mus musculus [15] = experiment: Toxicity in Balb/c mouse model of hypereosinophilia assessed as reduction in spleen weight at 350 umol/kg, ip dosed daily 2 hrs before allergen challenge for 3 days and measured 24 hrs after last dose; type: organism-based; design: scale not given: the % may be the effect or the level left; conditions: in vivo; how it was run: as §3
[16] = molecular target: T2, Stromal cell-derived factor 1; experiment: Binding affinity to CXCL12 (unknown origin) assessed as inhibition of CXCL12 -induced increase in intracellular calcium level in EGFP-tagged CXCR4 expressing HEK cells at 10 uM; type: cell-based
How it was run: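 TRIC-r calcium assay, neutraligand protocol. Compound at 10 μM (DMSO control) tested against calcium responses triggered by 5 nM of each chemokine on its receptor line: CXCL12 on EGFP-CXCR4⁺ HEK, CCL17 or CCL22 on EGFP-CCR4⁺ HEK, CCL5 on EGFP-CCR5⁺ HEK, CCL2 on EGFP-CCR2⁺ HEK. Mean ± SD, n=3.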

Mus musculus [17] = experiment: Toxicity in Balb/c mouse model of hypereosinophilia assessed as reduction in body weight at 350 umol/kg, ip dosed daily 2 hrs before allergen challenge for 3 days and measured 24 hrs after last dose; type: organism-based; design: scale not given: the % may be the effect or the level left; conditions: in vivo; how it was run: as §3
[18] = Chemical stability in pH 7.4 PBS/Cdx buffer assessed as parent compound remaining at 10 uM incubated for 24 hrs by RP-HPLC method; type: physicochemical; conditions: read-out: Stability; how it was run: as §4

T2 sequence (P48061 whole entry): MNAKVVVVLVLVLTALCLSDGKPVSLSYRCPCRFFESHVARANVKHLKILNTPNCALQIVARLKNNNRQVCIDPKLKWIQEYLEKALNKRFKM

inhibition [3]: inactive | remaining at 24 h, 10 µM [6]: 100% | Ki [7]: 0.267 µM | IC50 (Mus musculus [9]): 310 nmol/kg | inhibition [11]: inactive | inhibition [12]: inactive | Kd [14]: 0.78 µM | inhibition [16]: Active | remaining at 24 h, 10 µM [18]: 100%
SMILES: COc1cc(-c2cc(-c3ccc(Cl)cc3)nc(=O)[nH]2)ccc1O
Activity (Mus musculus [1]): Non-Toxic | inhibition in vivo at 0.3 µmol/kg (Mus musculus [2]): 48% | Activity (Mus musculus [4]): Non-Toxic | inhibition (Mus musculus [5]): inactive | Activity (Mus musculus [8]): Non-Toxic | Activity (Mus musculus [10]): Non-Toxic | inhibition in vivo at 350 µmol/kg (Mus musculus [13]): 55% | Activity (Mus musculus [15]): 0% | Activity (Mus musculus [17]): 0%
